M5 PAM: potentiates acetylcholine response at human M5 receptor | actives 0.3% (n = 360,000) | P08912 | CHO-K1 hM5, Fluo-8 calcium, ACh EC20 PAM; 0% = ACh EC20, 100% = ACh EC100 | activation, % at 3 µM;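 active means activation above the run cutoff, the mean activation of all test compounds plus 3 SD, cut at about 18% in these data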
Target sequence (P08912 whole entry, looked up): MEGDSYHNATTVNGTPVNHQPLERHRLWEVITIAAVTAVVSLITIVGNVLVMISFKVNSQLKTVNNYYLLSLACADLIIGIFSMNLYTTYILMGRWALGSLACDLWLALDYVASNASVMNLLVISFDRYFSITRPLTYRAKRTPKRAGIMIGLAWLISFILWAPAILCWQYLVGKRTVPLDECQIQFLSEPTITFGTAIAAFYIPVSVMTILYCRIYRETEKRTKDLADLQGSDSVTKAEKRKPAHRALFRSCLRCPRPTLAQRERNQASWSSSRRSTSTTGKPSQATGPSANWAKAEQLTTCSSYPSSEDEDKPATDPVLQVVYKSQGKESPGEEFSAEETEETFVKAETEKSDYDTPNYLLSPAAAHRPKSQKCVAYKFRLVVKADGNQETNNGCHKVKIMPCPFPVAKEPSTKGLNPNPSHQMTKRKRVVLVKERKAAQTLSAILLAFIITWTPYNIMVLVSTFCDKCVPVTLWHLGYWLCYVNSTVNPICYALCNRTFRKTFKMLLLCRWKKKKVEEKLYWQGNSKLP
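System – CHO-K1 hM5 cells · Compound – 3 µM, single dose · Incubation – compound preincubation 140 s before EC20 acetylcholine addition · Technique – Fluo-8 calcium fluorescence · Measure – Max/basal fluorescence ratio as % of EC20–EC100 ACh window · Benchmarks – low control EC20 acetylcholine (0%), high control EC100 acetylcholine (100%) · Replication – singlicate, one well per test compound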
M5 antag: CHRM5 antagonism in calcium assay | AID 624040 | inhibition, % at 3 µM | actives 0.59% (n = 360,000) | CHO-hM5 cells, Fluo-8 calcium fluorescence, ACh EC80 | P08912;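 active means inhibition above a per-plate cutoff, the mean of that plate's test compounds plus 3 SD, cut at about 27% in these data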;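 further: 0% = acetylcholine EC80 with DMSO and 100% = DMSO without agonist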
CHRM5 agonist: CHRM5 agonism in calcium assay; P08912; CHO-K1 hM5 cells, Fluo-8 calcium fluorescence; 0% DMSO wells, 100% maximal acetylcholine response; activation, % at 3 µM; actives 0.19% (n = 360,000); AID 624037;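 active means activation above the run's mean over test compounds plus 3 SD, cut at about 23% in these data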;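 further: signal is peak over basal fluorescence ratio across the kinetic read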
M1 ag: human M1 muscarinic receptor agonism. activation, % at 3 µM. actives 0.33% (n = 360,000). P11229. CHO-K1 hM1, Fluo-8 calcium fluorescence, agonist mode; 0% DMSO, 100% acetylcholine EC100. AID 588814;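 active means activation above the run's mean compound activation plus 3 SD, cut at about 16% in these data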;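 further: peak over basal fluorescence ratio within a 140 s kinetic read after compound addition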
M1 PAM: potentiates human M1 receptor response to acetylcholine | CHO-K1 hM1, Fluo-8 calcium fluorescence, ACh EC20; 0% = ACh EC20, 100% = maximal ACh | activation, % at 3 µM | actives 0.088% (n = 360,000) | AID 588819; in the data active means activation above about 19%, passing the limit was not always enough
M1 antag: antagonists of human M1 muscarinic receptor; inhibition, % at 3 µM; actives 1.3% (n = 360,000); AID 588852; CHO-K1 hM1, Fluo-8 calcium fluorescence, ACh EC80 antagonist; P11229;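 active means percent inhibition above its own plate's cutoff, namely the mean of that plate's compound wells plus 3 SD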;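 further: peak over basal fluorescence ratio during 140 s after agonist addition; 0% = ACh EC80 plus DMSO and 100% = DMSO alone without agonist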
An asterisk follows results filed as active; / = not tested or not shown. Most compounds without a hit are left out; they make up all but 2% or so of the library.

SMILES	M5 PAM	M5 antag	CHRM5 agonist	M1 ag	M1 PAM	M1 antag
O=[N+]([O-])c1ccc(Nc2ccc(Cl)cc2)nc1	-15	31*	-4	-11	-12	6
CC(=O)c1cccc(NS(=O)(=O)c2cc(OCC(N)=O)c(C)cc2Cl)c1	0	-2	2	-4	0	1
COc1cc(/C=C/C(=O)O)cc(S(=O)(=O)NCc2ccco2)c1OC	7	5	-1	-2	8	-10
Cc1c(NC(=O)c2cccc(S(=O)(=O)N(C)c3ccccc3)c2)c(=O)n(-c2ccccc2)n1C	-9	7	-5	-7	-20	38*
O=P(CCN1CCCCC1)(c1ccccc1)c1ccccc1	-17	6	-6	-6	-23	71*
CCCCCCN1CCN(C2CN(CCCC)S(=O)(=O)C2)CC1 (stereo not given)	-6	1	-6	-7	-18	20
Cc1cc(C(=O)N/N=C/c2ccc(-c3ccc([N+](=O)[O-])cc3C)o2)n[nH]1	-5	10	-3	-3	12	-12
CCN(CC)C(=O)C1=C(C)N(Cc2ccc(OC)cc2)C(=O)C(CC(=O)NCc2cccs2)C1 (stereo not given)	1	-2	-3	-5	7	-14
C=CCNC(=O)c1cnn(-c2ccccc2)c1-c1ccccc1	1	-1	-3	-2	0	-10
COc1ccc(NC(C)=O)cc1S(=O)(=O)N1CCN(Cc2cccs2)CC1	3	11	-1	6	24*	-10
Cc1nnsc1-c1nc2ccccc2n1C(CCc1ccccc1)c1nc2ccccc2[nH]1 (stereo not given)	-10	8	1	/	/	/
CC(C)(CC(=O)N1CCN(c2ccc(Cl)cc2)CC1)CC1=NS(=O)(=O)c2ccccc2N1	-23	28*	8	1	-8	30*
CSc1cccc(NC(=O)C2CC(=O)N(c3ccc4c(c3)OCCO4)C2)c1 (stereo not given)	-2	0	1	3	8	-17
CCCc1cc2c(cc1N(C)S(=O)(=O)c1ccccc1)OCO2	-12	28*	-3	-6	-6	7
CC(C)OC(=O)c1cc(C(=O)c2cc(F)ccc2O)coc1=N	13	-6	13	4	4	4
CC1(Cc2ccc(F)cc2)C(=O)Nc2ccc(-c3cccnc3)cc21 (stereo not given)	-7	-2	1	-3	-5	3
COc1ccc(NC(=O)C2(C)CCCN(C(C)C)C2)cc1OC (stereo not given)	2	-10	1	2	34*	-33
COc1ccccc1CNc1ccc([N+](=O)[O-])cc1C	-15	33*	-5	-9	-20	17
CCC1CCCCN1S(=O)(=O)c1ccc(NC(=O)c2ccncc2)cc1 (stereo not given)	-25	19	8	4	-13	34*
COc1ccc(CCNS(=O)(=O)c2ccc3c(c2)NC(=O)CCS3)cc1OC	20*	-6	6	-3	11	-16
COc1cccc(NC(=O)N(C)C[C@@H]2OCc3cnnn3CCCC(=O)N([C@@H](C)CO)C[C@H]2C)c1	-3	5	1	-5	3	-9
COc1ccc(Cn2nnnc2C(CC(C)C)N2CCC(C(N)=O)CC2)cc1 (stereo not given)	21*	-2	-3	-12	11	-4
Cc1c(C(c2ccccc2Br)c2c(C)n(C)n(-c3ccccc3)c2=O)c(=O)n(-c2ccccc2)n1C	-6	-3	-6	-11	-3	-8
O=C(CCc1ccccc1)NC(NC(=S)Nc1ccc(Cl)cc1)C(Cl)(Cl)Cl (stereo not given)	9	-2	7	5	-10	23*
Cc1ccc(N(C)C(=O)N2CCN(S(=O)(=O)c3ccc4ccccc4c3)CC2)cc1	-6	9	4	7	7	1
CSC1=NSC2=NC(=O)/C(=C\c3ccc(OC(=O)c4ccco4)cc3)C(=N)N12	5	-1	0	-3	4	-4

Source: PubChem BioAssay (The Scripps Research Institute Molecular Screening Center)
